Experimental data published in ChEMBL document CHEMBL1122595, “Stereochemical considerations and the antiinflammatory activity of 6-amino-6,7,8,9-tetrahydro-5H-benzocyclohepten-5-ols and related derivatives” (1984).

Legend:
[1] = tested on: Rattus norvegicus; assay: Antiinflammatory activity in rats by using reverse passive Arthus reaction (RPAR) assay at dose level of 50 mg/Kg by peroral administration; type: functional
Summary of the method: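 Rats fasted 24 h before and during study, water ad libitum; groups of at least six dosed by gavage in methylcellulose 1 h before iv (penile vein) BSA 1 mg sensitization under light ether; 1 h later subplantar anti-BSA 0.1 mg in right hind paw. Paw volume by mercury plethysmograph immediately and 2 h postchallenge; percent inhibition vs MC controls, ANOVA (Duncan, Dunnett).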

[2] = species: Rattus norvegicus; assay: The relative potency was evaluated by considering the potency of indomethacin as 1; type: functional
Summary of the method: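 Rat reverse passive Arthus paw oedema (oral gavage in methylcellulose 1 h before iv BSA, subplantar anti-BSA 1 h later, plethysmograph change over 2 h); three to five dose points; ED50 and potency relative to indomethacin standard derived by linear regression.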

Row | Compound | Inhibitory response [1] [%] | Relative potency [2]
1 | NC1CCCc2ccc(SCc3ccccc3)cc2C1O (stereo in doubt; 4w) | 31 | –
2 | CC(C)c1ccc2c(c1)C(O)C(N)CCC2 (stereo unspecified) | 100 | 0.12
3 | O=C1NC2CCCc3cc(Cl)ccc3C2O1 (stereo in doubt; 19e) | 9 | –
4 | O=C1NC2CCCc3ccc(Cl)cc3C2O1 (stereo in doubt; 20h) | 29 | –
5 | COc1cc2c(cc1OC)C(O)C(N)CCC2.Cl (stereo in doubt; 4dd) | 93 | 0.2
6 | NC1CCCc2ccc(SCc3ccccc3)cc2C1O (stereo in doubt; 4v) | 99 | –
7 | CC(C)Oc1ccc2c(c1)C(O)C(N)CCC2 (stereo in doubt; 4m) | 77 | 0.18
8 | COc1ccc2c(c1)CCCC1NC(=O)OC21 (stereo unspecified) | 0 | –
9 | O=C1NC2CCCc3ccc(F)cc3C2O1 (stereo in doubt; 20i) | 78 | 0.03
10 | Cl.NC1CCCc2ccccc2C1O (stereo in doubt; 4b) | 98 | 0.15
11 | CC(C)Sc1ccc2c(c1)C(O)C(N)CCC2 (stereo unspecified) | 39 | –
12 | O=C1NC2CCCc3cc(Cl)ccc3C2O1 (stereo in doubt; 20d) | 18 | –
13 | COc1ccc2c(c1)C(O)C(N)CCC2 (stereo in doubt; 4j) | 13 | 0.02
14 | COc1cc2c(cc1[S+](C)[O-])C(O)C(N)CCC2 (stereo in doubt; 4hh) | 8 | –
15 | CC(=O)Nc1ccc2c(c1)C(O)C(N)CCC2 (stereo unspecified) | 18 | –
16 | O=C1NC2CCCc3ccc(Cl)cc3C2O1 (stereo in doubt; 19i) | 9 | –
17 | NC[C@@H]1c2ccccc2CCC[C@H]1O | 0 | –
18 | O=C1NC2CCCc3ccccc3C2O1 (stereo in doubt; 20a) | 92 | 0.06
19 | O=C1NC2CCCc3cc(F)ccc3C2O1 (stereo in doubt; 19f) | 39 | –
20 | Cl.N[C@@H]1CSCc2ccccc2[C@@H]1O | 2 | –

Row | Compound | Inhibitory response [1] [%] | Relative potency [2]
21 | Cl.NC1CCCc2ccccc2C1O (stereo in doubt; 4c) | 11 | 0.02
22 | COc1cc2c(cc1SC)C(O)C(N)CCC2 (stereo in doubt; 4gg) | 29 | –
23 | COc1ccc2c(c1)CCCC(N)C2O (stereo unspecified) | 80 | 0.1
24 | C[S+]([O-])c1ccc2c(c1)C(O)C(N)CCC2 (stereo unspecified) | 7 | –
25 | COc1cc2c(cc1OC)C(O)C(N)CCC2.Cl (stereo in doubt; 4ee) | 13 | 0.03
26 | CC(C)(C)C(=O)OCOc1ccc2c(c1)C(O)C(N)CCC2 (stereo in doubt; 4r) | 3 | –
27 | NC[C@H]1c2ccccc2CCC[C@H]1O | 8 | –
28 | COc1ccc2c(c1)C(O)C(N)CCC2 (stereo in doubt; 4i) | 98 | 0.75
29 | NC1CCCc2ccc(F)cc2C1O (stereo unspecified) | 96 | 0.15
30 | Cc1ccc2c(c1)CCCC1NC(=O)OC21 (stereo unspecified) | 28 | –
31 | N[C@@H]1CCCc2cccnc2[C@@H]1O | 28 | –
32 | O=C1NC2CCCc3ccc(F)cc3C2O1 (stereo in doubt; 19j) | 19 | –
33 | CSc1ccc2c(c1)CCCC(N)C2O (stereo unspecified) | 84 | 0.04
34 | CSc1ccc2c(c1)C(O)C(N)CCC2 (stereo in doubt; 4k) | 90 | 0.56
35 | O=C1NC2CCCc3ccccc3C2O1 (stereo in doubt; 19a) | 77 | –
36 | O=C1NC2CCCc3cc(F)ccc3C2O1 (stereo in doubt; 20e) | 96 | 0.04
37 | CC(C)c1ccc2c(c1)C1OC(=O)NC1CCC2 (stereo in doubt; 20g) | 37 | –
38 | CS(=O)(=O)c1ccc2c(c1)C(O)C(N)CCC2 (stereo unspecified) | 5 | –
39 | Cc1ccc2c(c1)CCCC(N)C2O (stereo unspecified) | 93 | 0.05
40 | COc1cc2c(cc1SC)C(O)C(N)CCC2 (stereo in doubt; 4ff) | 81 | 0.05

Row | Compound | Inhibitory response [1] [%] | Relative potency [2]
41 | CC(C)Oc1ccc2c(c1)C(O)C(N)CCC2 (stereo in doubt; 4n) | 4 | –
42 | O=C1N[C@@H]2CCCc3cccnc3[C@@H]2O1 | 82 | 0.3
43 | Cl.N[C@@H]1CCCc2cccnc2[C@@H]1O | 36 | –
44 | COc1ccc2c(c1)C1OC(=O)NC1CCC2 (stereo in doubt; 19g) | 20 | –
45 | NC1CCCc2ccc(Cl)cc2C1O (stereo in doubt; 4z) | 94 | 0.34
46 | COc1cc2c(cc1[S+](C)[O-])C(O)C(N)CCC2 (stereo in doubt; 4ii) | 0 | –
47 | O=C1NC2CCCc3ccccc3C2O1 (stereo in doubt; 19b) | 24 | –
48 | NC1CCCc2ccc(Cl)cc2C1O (stereo in doubt; 4aa) | 44 | –
49 | CSc1ccc2c(c1)C(O)C(N)CCC2 (stereo in doubt; 4l) | 11 | 0.02
50 | COc1ccc2c(c1)C1OC(=O)NC1CCC2 (stereo in doubt; 20f) | 24 | –
51 | CC(C)c1ccc2c(c1)C1OC(=O)NC1CCC2 (stereo in doubt; 19h) | 7 | –
52 | NC[C@@H](O)c1ccccc1 | 21 | –
53 | Cl.NC1CCCc2ccc([N+](=O)[O-])cc2C1O (stereo unspecified) | 100 | 0.25
54 | NC1CCCc2cc(Cl)ccc2C1O (stereo unspecified) | 94 | 0.08
55 | Cl.NC1CCCc2ccccc2C1O (stereo in doubt; 4a) | 93 | –
56 | COc1cc2c(cc1OC)C(O)C(N)CCCC2.Cl (stereo unspecified) | 0 | –
57 | CC(C)(C)C(=O)OCOc1ccc2c(c1)C(O)C(N)CCC2 (stereo in doubt; 4q) | 16 | –
58 | Cl.NC1CCCc2cc(F)ccc2C1O (stereo unspecified) | 100 | 0.18
